Source: ChEMBL document CHEMBL1145200, “4-Benzyl and 4-benzoyl-3-dimethylaminopyridin-2(1H)-ones: in vitro evaluation of new C-3-amino-substituted and C-5,6-alkyl-substituted analogues against clinically important HIV mutant strains” (J Med Chem, 2005)

Columns and labels:
[1] = tested on: Human immunodeficiency virus 1; assay: In vitro inhibitory concentration against HIV-1 Y181C mutant strain; type: functional, organism-based
In short: (§1)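 MT4 human T-lymphoblastoid cells, grown in RPMI 1640 with 10% fetal calf serum and antibiotics at 37 °C under 5% CO2. Mutant HIV-1 strains were added at 200 CCID50/well with 30 000 cells/well across a compound concentration range. After 5 days at 37 °C, viability was read by MTT colorimetry. EC50 is the concentration giving 50% infection relative to the drug-free control.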

[2] = tested on: Human immunodeficiency virus 1; assay: In vitro inhibitory concentration against HIV K103N mutant strain; type: functional, organism-based; in short: as §1
[3] = tested on: Human immunodeficiency virus 1; assay: In vitro inhibitory concentration against HIV LAI cell line; type: functional, organism-based; settings: Human immunodeficiency virus 1, LAI
In short: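 HIV-1 LAI was added at 200 CCID50/well to MT4 human T-lymphoblastoid cells (30 000 cells/well) across a concentration range of compound. Cells were grown in RPMI 1640 with 10% fetal calf serum and antibiotics. After 5 days at 37 °C in 5% CO2, cell viability was read by MTT colorimetry. EC50 was the concentration giving 50% infection versus the drug-free control.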

[4] = tested on: Human immunodeficiency virus 1; assay: Selective index value (ratio of CC50 to IC50 value)against HIV LAI cell line; type: functional
In short: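 Ratio of CC50 to IC50 against LAI. CC50 came from mock-infected MT4 cultures (30 000 cells/well) given the same compound concentration range, run in parallel with LAI-infected cultures (200 CCID50/well). Incubation was 5 days at 37 °C in 5% CO2, with MTT viability read-out.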

[5] = tested on: Human immunodeficiency virus 1; assay: In vitro inhibitory concentration against HIV Y188L mutant strain; type: functional, organism-based; in short: as §1
[6] = tested on: Human immunodeficiency virus 1; assay: In vitro inhibitory concentration against HIV L100I mutant strain; type: functional, organism-based; in short: as §1
[7] = tested on: Human immunodeficiency virus 1; assay: In vitro inhibitory concentration against HIV K101E mutant strain; type: functional, organism-based; in short: as §1
[8] = tested on: Human immunodeficiency virus 1; assay: In vitro inhibitory concentration against HIV K101E and K103N mutant strain; type: functional, organism-based; in short: as §1
[9] = tested on: Human immunodeficiency virus 1; assay: In vitro inhibitory concentration against HIV L100I and K103N mutant strain; type: functional, organism-based; in short: as §1
[10] = tested on: Human immunodeficiency virus 1; assay: In vitro inhibitory concentration against HIV G190S mutant strain; type: functional, organism-based; in short: as §1
[11] = tested on: Human immunodeficiency virus 1; assay: In vitro inhibitory concentration against HIV V179E mutant strain; type: functional, organism-based; in short: as §1
[12] = tested on: Human immunodeficiency virus 1; assay: In vitro inhibitory concentration value against HIV K103N and Y181C mutant strain; type: functional, organism-based; in short: as §1
[13] = tested on: Human immunodeficiency virus 1; assay: In vitro inhibitory concentration against HIV F227L and V106A mutant strain; type: functional, organism-based; in short: as §1
[14] = tested on: Human immunodeficiency virus 1; assay: In vitro inhibitory concentration against HIV G190A mutant strain; type: functional, organism-based; in short: as §1
[15] = tested on: Human immunodeficiency virus 1; assay: In vitro inhibitory concentration against HIV F227C mutant strain; type: functional, organism-based; in short: as §1
[16] = tested on: Human immunodeficiency virus 1; assay: In vitro inhibitory concentration against HIV E138K mutant strain; type: functional, organism-based; in short: as §1

SMILES	IC50 [1] [µM]	IC50 [2] [µM]	IC50 [3] [µM]	SI [4]	IC50 [5] [µM]	other results
CCC(=O)Nc1c(Cc2cc(C)cc(C)c2)c(CC)c(C)[nH]c1=O	100	100	3.98	25		
CCc1c(C)[nH]c(=O)c(NC(C)=O)c1Cc1cc(C)cc(C)c1	25.1	19.9	0.398	251	100	
CCNc1c(Cc2cc(C)cc(C)c2)c(CC)c(C)[nH]c1=O	100	0.316	0.016	126	100	
CCCN(C)c1c(Cc2cc(C)cc(C)c2)c(CC)c(C)[nH]c1=O	0.398	0.1	0.016	6310		
CCOCCN(C)c1c(Cc2cccc(C)c2)c(CC)c(C)[nH]c1=O			0.013	7940		
CCCc1c(C)[nH]c(=O)c(N(C)C)c1Cc1cc(C)cc(C)c1	0.316	0.079	0.05	2000	0.631	
CCc1c(C)nc(O)c(N(C)C)c1C(=O)c1cccc(C)c1			0.0025	39800	2	
CCc1c(C)[nH]c(=O)c(N(CC)CC)c1Cc1cc(C)cc(C)c1	1.26	0.398	0.016	6310	2.51	
CCc1c(C)[nH]c(=O)c(N2CCCCC2)c1Cc1cc(C)cc(C)c1	39.8	63.1	0.631	158		
CCc1c(C)[nH]c(=O)c(N(C)CCCO)c1Cc1cccc(C)c1	1.58	0.316	0.003	31600	5.01	
COCCCc1c(C)nc(O)c(N(C)C)c1C(=O)c1cc(C)cc(C)c1	0.05	0.01	0.002	12600	0.2	IC50 [6]: 0.008 µM
CCc1[nH]c(=O)c(N(C)C)c(Cc2cc(C)cc(C)c2)c1C	0.251	0.1	0.01	10000	5.01	
CCc1c(C)[nH]c(=O)c(N(C)CCO)c1Cc1cccc(C)c1	1.26	0.794	0.005	7940	12.6	
CCCCNc1c(Cc2cc(C)cc(C)c2)c(CC)c(C)[nH]c1=O	5.01	2	0.126	398		
CCc1c(C)[nH]c(=O)c(N(C)CCCCCO)c1Cc1cc(C)cc(C)c1	0.126	0.1	0.004	12600	2.51	
Cc1cccc(C(=O)c2c(C)c(C)nc(O)c2N(C)C)c1	2	0.398	0.016	6310	50.1	
CCc1c(C)[nH]c(=O)c(NC(=S)Nc2ccccc2)c1Cc1cccc(C)c1			3.16	25		
CCc1c(C)nc(O)c(NC(=S)NC(=O)c2ccccc2)c1Cc1cccc(C)c1	100	100	6.31	16	100	
CCc1c(C)[nH]c(=O)c(NCc2ccccc2)c1Cc1cc(C)cc(C)c1	10	3.16	0.251	251		
CCc1c(C)[nH]c(=O)c(N(C)C(C)COC)c1Cc1cc(C)cc(C)c1 (configuration not stated)	0.398	0.079	0.006	7940	0.251	IC50 [7]: 0.058 µM; IC50 [8]: 0.362 µM; IC50 [9]: 1 µM; IC50 [10]: 0.062 µM; IC50 [11]: 0.009 µM; IC50 [12]: 8.68 µM; IC50 [6]: 0.079 µM; IC50 [13]: 10 µM; IC50 [14]: 0.078 µM; IC50 [15]: 0.869 µM; IC50 [16]: 0.017 µM
CCc1c(C)[nH]c(=O)c(N(C)CCCC#N)c1Cc1cccc(C)c1	2	0.316	0.005	12600	3.16	
Cc1cc(C)cc(Cc2cc(C)[nH]c(=O)c2N(C)C)c1	79.4	31.6	0.398	251	100	
Cc1cc(C)cc(Cc2c(CC(C)C)c(C)[nH]c(=O)c2N(C)C)c1	0.158	0.063	0.05	2000	0.398	

SMILES	IC50 [1] [µM]	IC50 [2] [µM]	IC50 [3] [µM]	SI [4]	IC50 [5] [µM]	other results
CCNC(=S)Nc1c(Cc2cccc(C)c2)c(CC)c(C)[nH]c1=O			25.1	4		
CCc1c(C)[nH]c(=O)c(N2CCOCC2)c1Cc1cc(C)cc(C)c1	10	100	0.158	251		
CCc1c(C)[nH]c(=O)c(N(C)CCCSC)c1Cc1cc(C)cc(C)c1	0.501	1	0.025	398		
CCCCN(CCCC)c1c(Cc2cc(C)cc(C)c2)c(CC)c(C)[nH]c1=O	100	100	50.1	2		
CCc1c(C)[nH]c(=O)c(N(C)CC#N)c1Cc1cccc(C)c1	1.58	0.316	0.004	25100	12.6	
CCc1c(C)[nH]c(=O)c(NC=O)c1Cc1cc(C)cc(C)c1	7.94	0.794	0.079	1260	0.316	
CCc1c(C)[nH]c(=O)c(NC)c1Cc1cc(C)cc(C)c1	1	0.079	0.01	5010	2	
CCc1c(C)[nH]c(=O)c(-n2cccc2)c1Cc1cc(C)cc(C)c1	1.26	0.398	0.0126	1260	2	
CCc1nc(O)c(N(C)C)c(C(=O)c2cccc(C)c2)c1C			0.1	1000		
CCc1c(C)[nH]c(=O)c(N(Cc2ccccc2)Cc2ccccc2)c1Cc1cc(C)cc(C)c1	79.4	50.1	100	1		
CCc1c(C)[nH]c(=O)c(N(C)CCCCCO)c1Cc1cccc(C)c1	1.58	0.501	0.01	6310	5.01	
Cc1cc(C)cc(Cc2c(C)c(C)[nH]c(=O)c2N(C)C)c1	0.398	0.398	0.005	2000	3.16	
CCc1c(C)[nH]c(=O)c(N(C)CCOC)c1Cc1cc(C)cc(C)c1	0.316	0.063	0.002	20000	0.1	IC50 [7]: 0.01 µM; IC50 [8]: 0.069 µM; IC50 [9]: 0.121 µM; IC50 [10]: 0.042 µM; IC50 [11]: 0.003 µM; IC50 [12]: 3.34 µM; IC50 [6]: 0.003 µM; IC50 [13]: 2.51 µM; IC50 [14]: 0.016 µM; IC50 [15]: 0.339 µM; IC50 [16]: 0.01 µM
Cc1cc(C)cc(Cc2c(C)c(C(C)C)[nH]c(=O)c2N(C)C)c1			0.794	126		
COCCc1c(C)nc(O)c(N(C)C)c1C(=O)c1cccc(C)c1	1.26	0.158	0.004	7940	10	
CCc1c(C)[nH]c(=O)c(NC(N)=S)c1Cc1cccc(C)c1			0.316	316		
Cc1cc(C)cc(Cc2cc[nH]c(=O)c2N(C)C)c1	100	39.8	7.94	10		
CCc1c(C)[nH]c(=O)c(N(C)CCC#N)c1Cc1cccc(C)c1			0.016	6310		
CCc1c(CO)nc(O)c(N(C)C)c1C(=O)c1cc(C)cc(C)c1	0.072	0.003	0.001	12600	0.631	IC50 [7]: 0.005 µM; IC50 [8]: 0.007 µM; IC50 [9]: 0.02 µM; IC50 [10]: 0.002 µM; IC50 [11]: 0.001 µM; IC50 [12]: 0.149 µM; IC50 [6]: 0.001 µM; IC50 [13]: 0.794 µM; IC50 [14]: 0.003 µM; IC50 [15]: 0.234 µM; IC50 [16]: 0.004 µM
CCCNc1c(Cc2cc(C)cc(C)c2)c(CC)c(C)[nH]c1=O	15.8	1.58	0.02	398	100	
CCc1c(C)[nH]c(=O)c(N(C)CCOC)c1Cc1cccc(/C=C/C#N)c1	0.04	0.02	0.001	10000	0.316	IC50 [9]: 0.05 µM; IC50 [12]: 0.398 µM; IC50 [6]: 0.008 µM; IC50 [13]: 1 µM
CCCC(=O)Nc1c(Cc2cc(C)cc(C)c2)c(CC)c(C)[nH]c1=O	100	100	100	1		
Cc1ccnc2c1NC(=O)c1cccnc1N2C1CC1 [NEVIRAPINE]	10				100	IC50 [10]: 0.044 µM; IC50 [11]: 0.195 µM; IC50 [12]: 100 µM; IC50 [13]: 0.163 µM; IC50 [15]: 0.135 µM; IC50 [16]: 0.05 µM
